Reference: PMC8553517 (ACS infectious diseases, 2021)
Several values for one entry are separate records, joined by “and”; a condition that tells them apart may be missing. Identical values can stand only once.

Experiments:
[1] = tested on: intracellular L. donovani; assay: L. donovani-infected macrophage assay; assay type: cell-based, Leishmania donovani; conditions: Leishmania donovani, Macrophage, read-out: IC50 against L. donovani
J774 macrophages = assay: J774 macrophage toxicity assay; assay type: cell-based, mouse; conditions: for IC50: Mus musculus, J774, read-out: IC50 against J774 macrophages
HepG2 cells = assay: HepG2 toxicity assay; assay type: cell-based; conditions: for IC50: Homo sapiens, HepG2, 72 h, read-out: IC50 against HepG2
[2] = molecular target: recombinant L. donovani CYP51 (Leishmania donovani, UniProt A0A3S7WRS7); assay: Fluorescence-based L. donovani CYP51 inhibition assay; assay type: biochemical
L. donovani CYP51 = L. donovani CYP51 ligand binding spectra; design: species or system Leishmania donovani; conditions: titration of CYP51; absorbance maximum 431 nm, minimum 412–413 nm
How it was run: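 Purified N-terminally truncated L. donovani CYP51 (CYP51-32c, His-tagged; purity by SDS-PAGE/anti-His Western blot, CO-difference spectra) at 0.5 µM, titrated in 30 mM potassium phosphate pH 7.4 with 0.1 mM EDTA and 20% glycerol. […], and sample-minus-reference difference spectra were recorded.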

recombinant human CYP3A4 = recombinant human CYP3A4 (Homo sapiens, UniProt P08684); assay: Inhibition of recombinant human CYP3A4; assay type: in vitro ADME
Chain of recombinant human CYP3A4 (P08684 whole entry): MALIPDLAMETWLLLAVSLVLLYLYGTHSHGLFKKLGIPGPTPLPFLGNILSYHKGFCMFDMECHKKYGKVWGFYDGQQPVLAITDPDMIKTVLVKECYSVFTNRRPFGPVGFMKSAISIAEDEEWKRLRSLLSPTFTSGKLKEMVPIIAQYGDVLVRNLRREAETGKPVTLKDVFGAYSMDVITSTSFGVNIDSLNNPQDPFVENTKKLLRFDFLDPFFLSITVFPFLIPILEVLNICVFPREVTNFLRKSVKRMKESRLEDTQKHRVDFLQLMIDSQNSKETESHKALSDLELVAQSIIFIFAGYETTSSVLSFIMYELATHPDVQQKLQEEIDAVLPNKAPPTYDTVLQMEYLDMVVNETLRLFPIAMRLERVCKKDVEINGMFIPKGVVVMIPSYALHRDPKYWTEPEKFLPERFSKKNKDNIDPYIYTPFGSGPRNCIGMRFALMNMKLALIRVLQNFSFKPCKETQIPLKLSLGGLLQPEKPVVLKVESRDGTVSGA

[3] = Microsomal stability, human liver microsomes; assay type: in vitro ADME; conditions: for remaining at 1 h, 3 μM: human, liver microsomes
[4] = Microsomal stability, mouse liver microsomes; assay type: in vitro ADME; conditions: mouse, liver microsomes
[5] = tested on: L. donovani-infected female BALB/c mice; assay: Murine visceral leishmaniasis model; assay type: in vivo; conditions: for Reduction in liver parasitemia: three days after final dose
How it was run: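 Female BALB/c mice infected with L. donovani; groups of four. Dosing by oral gavage for 5 consecutive days, starting one week post-infection. Test compound was given at 75 or 37.5 mg/kg/day in 50% PEG400/50% water. Reference drug miltefosine was given at 10 mg/kg/day in water. The vehicle control group received PEG-400. Liver parasitemia was determined three days after the final dose, reported as percent reduction (mean ± S.E.M.).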

IC50 [1] [µM] | IC50 [2] [µM] | remaining at 1 h, 3 μM [3] [%] | Degradation by human liver microsomes (in words) ([3]; over a period of one hour, substrate 3 μM) | remaining at 1 h, 3 μM [4] [%] | SMILES | IC50 (J774 macrophages) [µM] | IC50 (HepG2 cells) [µM] | CYP51 binding spectrum type (L. donovani CYP51) | IC50 (recombinant human CYP3A4) [µM] | Selectivity index (IC50 vs. mammalian cell line/IC50 vs. L. donovani) (J774 macrophages; J774 macrophages vs. intracellular L. donovani) | Selectivity index (IC50 vs. mammalian cell line/IC50 vs. L. donovani) (HepG2 cells; HepG2 cells vs. intracellular L. donovani) | Reduction in liver parasitemia ([5]; 37.5 mg/kg/day × 5 p.o.) [%] | Reduction in liver parasitemia ([5]; 75 mg/kg/day × 5 p.o., mean ± S.E.M.) | Reduction of liver infection ([5]; 10 mg/kg/day × 5 p.o.) [%]
1 | 0.36 ± 0.03 | 100 | not degraded | – | N=C(Nc1ccc(OCCCCCCCCn2ccnc2)cc1)c1ccccn1 [Compound 9h, N-(4-((8-(1H-imidazol-1-yl)octyl)oxy)phenyl) picolinimidamide] | 11 ± 1 | 12 ± 3 | typical Type II binding spectra | 0.047 ± 0.003 | – | – | – | – | –
0.73 ± 0.15 | 0.34 ± 0.01 | > 80 | – | 100 | CCOc1cc(OCCCCCCCCn2ccnc2)ccc1NC(=N)c1ccccn1 [Compound 24b, N-(4-((8-(1H-imidazol-1-yl)octyl)oxy)-2-ethoxyphenyl) picolinimidamide] | 6.8 ± 0.1 | 12 ± 2 | – | – | – | – | – | – | –
– | – | – | – | – | CCCCCCCCCCCCCCCCOP(=O)([O-])OCC[N+](C)(C)C [Miltefosine, miltefosine, reference compound] | – | – | – | – | – | – | – | – | 95 ± 2

SMILES | IC50 [1] [µM] | IC50 [2] [µM] | remaining at 1 h, 3 μM [3] [%] | Degradation by human liver microsomes (in words) ([3]; over a period of one hour, substrate 3 μM) | remaining at 1 h, 3 μM [4] [%] | IC50 (J774 macrophages) [µM] | IC50 (HepG2 cells) [µM] | CYP51 binding spectrum type (L. donovani CYP51) | IC50 (recombinant human CYP3A4) [µM] | Selectivity index (IC50 vs. mammalian cell line/IC50 vs. L. donovani) (J774 macrophages; J774 macrophages vs. intracellular L. donovani) | Selectivity index (IC50 vs. mammalian cell line/IC50 vs. L. donovani) (HepG2 cells; HepG2 cells vs. intracellular L. donovani) | Reduction in liver parasitemia ([5]; 37.5 mg/kg/day × 5 p.o.) [%] | Reduction in liver parasitemia ([5]; 75 mg/kg/day × 5 p.o., mean ± S.E.M.) | Reduction of liver infection ([5]; 10 mg/kg/day × 5 p.o.) [%]
CC(C)Oc1cc(OCCCCCCCCn2ccnc2)ccc1NC(=N)c1ccccn1 [Compound 24c, N-(4-((8-(1H-imidazol-1-yl)octyl)oxy)-2-isopropoxyphenyl) picolinimidamide] | 0.53 ± 0.05 | 0.33 ± 0.01 | – | – | – | 6.8 ± 0.2 | 12 ± 2 | typical Type II binding spectra | 0.08 ± 0.009 | 13 | 23 | 17 ± 5 | 33% and 33 ± 7% | –
